rCAG RNA binder: binds r(CAG) RNA repeats; r(CAG) RNA repeat, TO-PRO-1 dye displacement fluorescence; inhibition, % at 3 µM; 1.3% of 370,000 active; AID 651821;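 active means inhibition above the plate cutoff, the mean of all test compounds on that plate plus 3 SD, cut at about 35% in these data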;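 further: 0% = DMSO alone and 100% = 100 µM mitoxantrone as full dye displacement; higher means more dye released from RNA so lower well fluorescence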
NS3 helicase inh: inhibitors of Hepatitis C virus NS3 helicase; NS3 helicase DNA unwinding, Cy5 molecular beacon fluorescence; inhibition, % at 10.9 µM; 0.56% of 290,000 active;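 active means inhibition above the mean of all tested compounds plus 3 SD, set per campaign, cut at about 35% in these data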;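 further: 0% = DMSO wells and 100% = thioflavine S control wells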
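Compound dosing – single dose, 10.9 µM nominal final, DMSO 0.8% final · System – NS3 helicase fragment of HCV · Buffer or medium – MOPS pH 6.5, MgCl2, DTT, Tween20, BSA · Signal – Cy5 beacon fluorescence read at start and 1 h · Also added – annealed dual-labelled DNA beacon duplex, ATP-started · Schedule – 1 h at 25 °C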
TAAR1 antagonist: antagonists of human TAAR1. Q96RJ0. CHO RD-HGA16 TAAR1, Fluo-8 calcium fluorescence, antagonist. inhibition, % at 3 µM. AID 624466. 1.5% of 360,000 active;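 active means inhibition above a per-plate cutoff, the mean inhibition of test compounds on that plate plus 3 SD, cut at about 49% in these data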;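 further: 0% = DMSO plus EC80 beta-PEA response and 100% = DMSO alone without agonist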
Target sequence (Q96RJ0 whole entry, looked up): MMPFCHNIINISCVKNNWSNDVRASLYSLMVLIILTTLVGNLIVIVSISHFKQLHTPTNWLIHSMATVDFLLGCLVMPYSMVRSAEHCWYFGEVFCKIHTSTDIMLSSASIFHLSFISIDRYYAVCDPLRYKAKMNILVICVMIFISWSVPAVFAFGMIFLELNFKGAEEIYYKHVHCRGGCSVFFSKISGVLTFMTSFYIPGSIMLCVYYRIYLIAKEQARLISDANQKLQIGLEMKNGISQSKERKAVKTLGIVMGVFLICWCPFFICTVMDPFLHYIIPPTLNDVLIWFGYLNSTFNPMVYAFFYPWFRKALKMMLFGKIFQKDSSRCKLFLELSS
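System: CHO RD-HGA16 cells bearing hTAAR1. Reagent: EC80 β-phenethylamine stimulus. Schedule: seeding 17-24 h prior, 75-min 37 °C, 30-min RT dye loading. Signal: Fluo-8 intracellular calcium dye fluorescence, real-time kinetic reads. Read-out: % inhibition from peak post-agonist over basal fluorescence ratio. Benchmarks: vehicle wells and EC80 agonist wells. Replicates: n of 1.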
TAAR1 agonist: agonists of human TAAR1; 0.99% of 360,000 active; activation, % at 3 µM; CHO RD-HGA16 TAAR1, Fluo-8 calcium fluorescence; vehicle wells 0%, saturating PEA agonist 100%; Q96RJ0; AID 624467;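 active means activation above the mean activation of all test compounds in the run plus 3 SD, cut at about 38% in these data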
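Test system: RD-HGA16 (CHO) cells co-expressing Gα16 and hTAAR1 | Doses: Single dose, 3 µM | Schedule: 17-24 h seeding, 75 min 37 °C dye, 30 min RT | Evaluation: % activation from peak over basal fluorescence ratio, DMSO-to-PEA scaled | Technique: Kinetic Fluo-8 calcium fluorescence | Benchmarks: Low control DMSO, high control PEA (EC100)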
core dimer inh: HCV core protein dimerization inhibition; AID 1899; inhibition, % at 5 µM; 0.33% of 300,000 active; TR-FRET GST/Flag-core106 dimerization, 1536-well;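 active means inhibition above the mean of all tested compounds plus 3 SD, set per screening campaign, cut at about 45% in these data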
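test system = GST/Flag-tagged HCV core106 proteins | probe or stimulus = Eu donor and XL665 acceptor anti-tag antibodies | times = compound-protein-antibody incubation 4 h at 22.5 °C | signal = TR-FRET, excitation 340 nm, emission 617 and 671 nm | measure = percent inhibition of core106 dimerization signal | controls = wells lacking GST-core106 and wells with excess unlabelled core106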
NS3 helicase cf: confirmation of Hepatitis C virus NS3 helicase inhibitors. shares compounds with NS3 helicase inh. NS3 helicase DNA unwinding, Cy5 molecular beacon fluorescence. inhibition, % at 10.9 µM. 31% of 1,600 active;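 active means inhibition above the mean of all tested compounds plus 3 SD, cutoff set per campaign, cut at about 36% in these data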
FID counter trip: displaces DNA intercalator in HCV helicase counter-screen. 4% of 1,600 active. inhibition, % at 7.9 µM. DNA fluorescent intercalator displacement, fluorescence. shares compounds with NS3 helicase inh; in the data active means inhibition above about 37%;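 further: 0% = vehicle and 100% = reference compound; higher means more displacement of ethidium bromide from the DNA hairpin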
DNA FID DR: DNA intercalator displacement in dose response | shares compounds with NS3 helicase inh | IC50, µM | 120 tested, under 10 active | fluorescent intercalator displacement from DNA, fluorescence; call rule not given here
TAAR1 nonsel count: nonselective antagonist in TAAR1 antagonist counter-screen; shares compounds with TAAR1 antagonist; counterscreen cell line, calcium fluorescence, antagonist mode; inhibition, % at 3 µM; 77% of 2,400 active; AID 651780; in the data active means inhibition above about 22%;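 further: CHO-Ga16 host cells stimulated with ATP at an EC80 level; 0% = agonist EC80 plus vehicle and 100% = vehicle without agonist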
TAAR1 ant conf: human TAAR1 antagonism, confirmed. shares compounds with TAAR1 antagonist. TAAR1-expressing cells, fluorescence antagonist read-out. inhibition, % at 3 µM. 40% of 2,400 active; in the data active means inhibition above about 49%;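 further: CHO-Ga16 host cells challenged with agonist PEA near its EC80; 0% = agonist at EC80 plus vehicle and 100% = vehicle with no agonist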
Ga16 nonsel ag: nonselective Ga16 agonism, counter-screen; AID 651953; Ga16-expressing cells, calcium fluorescence, agonist counterscreen; shares compounds with TAAR1 antagonist; 18% of 2,400 active; activation, % at 3 µM; in the data active means activation above about 12%;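 further: 0% = vehicle wells and 100% = saturating stimulus response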
TAAR1 ag counter: activates human TAAR1 in antagonist counter-screen. shares compounds with TAAR1 antagonist. hTAAR1 cell line, fluorescence activation, agonist mode. activation, % at 3 µM. 2% of 2,400 active. AID 651955; in the data active means activation above about 37%;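 further: CHO cells stably expressing TAAR1 with calcium dye readout; 0% = DMSO vehicle and 100% = full agonist response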
rCAG bind conf: r(CAG) RNA repeat binding, confirmation. shares compounds with rCAG RNA binder. TO-PRO-1 dye displacement fluorescence. inhibition, % at 3 µM. 70% of 4,300 active;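 active means inhibition above a per-plate cutoff, the mean inhibition of sample wells plus 3 SD, cut at about 35% in these data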;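 further: loss of TO-PRO-1 fluorescence as compound displaces dye from 1x1 AA loop RNA; 0% = DMSO only wells and 100% = 100 µM mitoxantrone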
dCAG dye counter: DNA CAG dye complex inhibition counter-screen; 94% of 4,300 active; shares compounds with rCAG RNA binder; inhibition, % at 3 µM; d(CAG) DNA oligo TO-PRO-1 dye displacement, fluorescence;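 active means inhibition above its plate's cutoff, the mean test-well inhibition plus 3 SD, cut at about 4.8% in these data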;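 further: 0% = DNA dye mix with DMSO and 100% = 100 µM mitoxantrone; hits displace the dye from DNA and so lower well fluorescence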
* = called active by the depositor. In the library only some 3.7% were active in any assay of this set; here they are far more common.

Results for CC1CCN(c2ccc(C(=O)Nc3ccc4c(c3)OCO4)cc2[N+](=O)[O-])CC1 ?
rCAG RNA binder: 8.2; NS3 helicase inh: -23.3; TAAR1 antagonist: 51.4*; TAAR1 agonist: -0.5; core dimer inh: 16.5; TAAR1 nonsel count: 28.6*; TAAR1 ant conf: 51.3*; Ga16 nonsel ag: 1.8; TAAR1 ag counter: 2.9

Results for C=CC[C@H](CC(=O)N[C@H](CO)Cc1ccccc1)C(=O)N[C@@H](COC(=O)[C@@H](CC=C)CC(=O)OC(C)(C)C)Cc1c[nH]c2ccccc12 ?
rCAG RNA binder: -7.3; TAAR1 antagonist: 62.7*; TAAR1 agonist: 23.3; TAAR1 nonsel count: 29.9*; TAAR1 ant conf: 37.5; Ga16 nonsel ag: 4.3; TAAR1 ag counter: 3.7

What do the screens show for `CC(=O)CCc1ccc(OCCCOc2cccc3cccnc23)cc1`?
rCAG RNA binder: -9.1; NS3 helicase inh: -7.5; TAAR1 antagonist: 68.2*; TAAR1 agonist: 15.1; core dimer inh: 6.6; TAAR1 nonsel count: 31.5*; TAAR1 ant conf: 45.6; Ga16 nonsel ag: 11.4; TAAR1 ag counter: 18.3

What do the screens show for `COC(=O)[C@]12C[C@H](CC(=O)N3CCCC3)C(=O)N(Cc3ccco3)C1=C[C@H](C(C)C)O[C@@H]2C1CC1`?
rCAG RNA binder: -0.9

Results for CCOc1ccc(S(=O)(=O)N2CCCCC2)cc1NC(=O)CN1C(=O)NC(CC)(c2ccccc2)C1=O (configuration not stated) ?
rCAG RNA binder: 2.1; NS3 helicase inh: -2.8; TAAR1 antagonist: 17.1; TAAR1 agonist: 2.4; core dimer inh: 16.5

What do the screens show for `COC(=O)c1cccc(NC(=O)c2ccc(S(=O)(=O)N(C)c3ccccc3OC)cc2)c1`?
rCAG RNA binder: 1.9; TAAR1 antagonist: 70.1*; TAAR1 agonist: 12.8; TAAR1 nonsel count: 32.2*; TAAR1 ant conf: 41.0; Ga16 nonsel ag: 7.2; TAAR1 ag counter: 5.4

Results for COc1ccc(N2CCN(CCNS(=O)(=O)c3ccc(Br)s3)CC2)cc1 ?
rCAG RNA binder: 0.8

How did O=C(Nc1ccccc1Cl)c1cc(S(=O)(=O)N2CCOCC2)cs1 do in these assays?
rCAG RNA binder: -1.1; NS3 helicase inh: 2.0; TAAR1 antagonist: 16.5; TAAR1 agonist: 6.9; core dimer inh: -0.8

What do the screens show for `Cc1cc(=O)[nH]c(SCC(=O)Nc2ccc(Cl)cc2)n1`?
rCAG RNA binder: 0.6

What do the screens show for `Cc1cc(/C=C(\C#N)C(=O)NCc2cccs2)c(C)n1-c1ccccc1F`?
rCAG RNA binder: -0.8; NS3 helicase inh: 4.6; TAAR1 antagonist: 68.5*; TAAR1 agonist: 1.6; core dimer inh: 4.7; TAAR1 nonsel count: 17.1; TAAR1 ant conf: 61.1*; Ga16 nonsel ag: 2.4; TAAR1 ag counter: 3.9

Results for O=C(Nc1nc(-c2ccco2)c(-c2ccco2)s1)C1CCC1 ?
rCAG RNA binder: 36.6*; NS3 helicase inh: 57.9*; TAAR1 antagonist: 8.5; TAAR1 agonist: -1.7; core dimer inh: 7.8; NS3 helicase cf: 46.8*; FID counter trip: 18.5; DNA FID DR: >79.4; rCAG bind conf: 21.5; dCAG dye counter: 11.3*

How did NC(=O)c1ccsc1NC(=O)COC(=O)Cc1c[nH]c2ccccc12 do in these assays?
rCAG RNA binder: 14.4; TAAR1 antagonist: 66.4*; TAAR1 agonist: 17.8; core dimer inh: 11.8; TAAR1 nonsel count: 46.6*; TAAR1 ant conf: 55.8*; Ga16 nonsel ag: 16.6*; TAAR1 ag counter: 16.2

What do the screens show for `CCCc1cn(-c2ccc3c(c2)[C@]2(CC(=O)N(C)C2c2ccccc2)C(=O)N3CC(C)C)nn1` (some centres not stated)?
rCAG RNA binder: -0.3

Results for O=C1/C(=C/c2ccc(O)c([N+](=O)[O-])c2)SC(=S)N1Cc1ccccc1 ?
rCAG RNA binder: 7.1; NS3 helicase inh: 14.0; TAAR1 antagonist: -3.9; TAAR1 agonist: 5.1; core dimer inh: 5.4

Results for CCOc1ccc(NC(=O)CN(C)C(=O)C2CC(=O)N(CCc3ccc(OC)c(OC)c3)C2)cc1OCC (configuration not stated) ?
rCAG RNA binder: 2.8; TAAR1 antagonist: 99.6*; TAAR1 agonist: -2.3; TAAR1 nonsel count: -2.8; TAAR1 ant conf: -4.3; Ga16 nonsel ag: 7.9; TAAR1 ag counter: 11.4

What do the screens show for `O=C(Cc1ccccc1F)Nc1nnc(-c2cccnc2)s1`?
rCAG RNA binder: 4.6

How did O=C(COC(=O)Cc1c[nH]c2ccccc12)Nc1ccccc1 do in these assays?
rCAG RNA binder: 2.7; NS3 helicase inh: -6.3; TAAR1 antagonist: 8.7; TAAR1 agonist: 3.4; core dimer inh: -6.2

Results for C=CCNC(=O)/C(=C\C=C\c1ccccc1)NC(=O)c1ccccc1Cl ?
rCAG RNA binder: -0.6; NS3 helicase inh: -14.0; TAAR1 antagonist: 61.6*; TAAR1 agonist: 13.0; core dimer inh: -17.1; TAAR1 nonsel count: 24.9*; TAAR1 ant conf: 35.9; Ga16 nonsel ag: 6.3; TAAR1 ag counter: 6.8

What do the screens show for `O=C(c1cccc(C(F)(F)F)c1)N1CC[C@H]2[C@H](CCCN2Cc2ccccc2)C1`?
rCAG RNA binder: -1.4

Screens (PubChem)
